{"source": "paper PMC12254776", "about": "(Acta Pharmaceutica Sinica. B, 2025)", "key": {"RM-1 cells [1]": {"test_system": "RM-1 cells", "assay": "MTT cytotoxicity assay against RM-1 cells", "format": "cell-based, mouse", "conditions": "for effect of GSP on the sensitivity of cells to the drug: GSP at an ineffective concentration of 0.5 μmol/L", "method_in_brief": "(§1)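 Cells were seeded at 2 × 10³ per well and grown for 12 h at 37 ℃, 5% CO₂. RM-1, 4T1 and L02 were kept in RPMI 1640 with 10% FBS; 3T3 in DMEM/F-12 with 10% FBS. […] MTT (5 mg/mL stock) was added for 4 h, formazan was dissolved in DMSO, and absorbance was read at 492 nm.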"}, "4T1 cells": {"test_system": "4T1 cells", "assay": "MTT cytotoxicity assay against 4T1 cells", "format": "cell-based, mouse", "conditions": "48 h", "method_in_brief": "as §1"}, "L02 cells": {"test_system": "L02 cells", "assay": "MTT cytotoxicity assay against L02 cells", "format": "cell-based, human", "method_in_brief": "as §1"}, "RM-1 cells [2]": {"test_system": "RM-1 cells", "assay": "Mitochondrial membrane potential assay", "format": "cell-based, mouse", "conditions": "green = low potential", "method_in_brief": "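Cells were stained with JC-1 working solution at 37 ℃ for 20 min, washed twice in cold JC-1 buffer and imaged by confocal microscopy (red aggregates, green monomers). Depolarization was quantified in ImageJ. For flow cytometry, cells seeded at 5 × 10⁴/well were trypsinised before staining. Untreated cells were the control.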"}, "RM-1 cells [3]": {"test_system": "RM-1 cells", "assay": "Live/dead cell co-staining", "format": "cell-based, mouse", "conditions": "100 nmol/L CTX equivalent and/or 300 nmol/L GSP equivalent, 24 h", "method_in_brief": "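RM-1 cells were seeded on coverslips at 5 × 10⁴ cells/well and grown for 12 h. […] Cells were stained with Calcein-AM (live) and PI (dead) for 30 min and imaged by confocal microscopy. Untreated cells were the control.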"}, "3T3 cells": {"test_system": "3T3 cells", "assay": "MTT cytotoxicity assay against 3T3 cells", "format": "cell-based, mouse", "method_in_brief": "as §1"}, "RM-1 prostate tumor [4]": {"test_system": "RM-1 prostate tumor", "assay": "In vivo antitumor efficacy, RM-1 prostate tumor-bearing C57BL/6 mice", "set-up": "species or system mouse", "conditions": "4 mg/kg CTX equivalent and/or 7.5 mg/kg GSP equivalent, i.v., every three days, three injections"}, "RM-1 prostate tumor [5]": {"test_system": "RM-1 prostate tumor", "assay": "GSP-rendered ultra-low-dose chemotherapeutic window in vivo", "set-up": "species or system mouse", "conditions": "five injections", "method_in_brief": "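Male C57BL/6 mice were given 5 × 10⁶ RM-1 cells in 100 μL PBS subcutaneously in the right rear flank. […] Dosing was i.v. every other day, five injections. Tumor volume and body weight were recorded daily. Blood was taken one day after the last dose; organs were taken for H&E.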"}, "Bcl-2": {"test_system": "Bcl-2", "assay": "Western blotting of Bcl-2 in RM-1 cells", "format": "cell-based, mouse", "conditions": "10 nmol/L CTX equivalent and/or 30 nmol/L GSP equivalent, 40 h"}, "testosterone": {"test_system": "testosterone", "assay": "Serum testosterone", "format": "in vivo, mouse", "conditions": "4 mg/kg CTX equivalent and/or 7.5 mg/kg GSP equivalent, three injections"}, "[6]": {"conditions": "14.9 mg/kg GSP equivalent, i.v."}}, "data": [{"smiles": "O=C1[O][Pt]2([NH][C@@H]3CCCC[C@H]3[NH]2)[O]C1=O", "note": "[OXP, oxaliplatin]", "values": [{"measurement": "effect of GSP on the sensitivity of cells to the drug", "setting": "RM-1 cells [1]", "result": "dramatically augmented"}]}, {"smiles": "Cc1cc2c(C(C)C)c(O)c(O)c(C=O)c2c(O)c1-c1c(C)cc2c(C(C)C)c(O)c(O)c(C=O)c2c1O", "note": "[GSP, Gossypol]", "values": [{"measurement": "cytotoxicity (in words)", "setting": "RM-1 cells [1]; MTT, 48 h", "result": "almost no cytotoxicity"}, {"measurement": "cytotoxicity (in words)", "setting": "4T1 cells", "result": "almost no cytotoxicity"}, {"measurement": "cytotoxicity (in words)", "setting": "L02 cells; MTT, 48 h", "result": "almost no cytotoxicity"}, {"measurement": "mitochondrial membrane potential change (JC-1 fluorescence, in words)", "setting": "RM-1 cells [2]", "result": "negligible impact"}, {"measurement": "cell death in live/dead staining", "setting": "RM-1 cells [3]", "result": "only a small portion of cells"}, {"measurement": "cytotoxicity (in words)", "setting": "3T3 cells; MTT, 48 h", "result": "almost no cytotoxicity"}, {"measurement": "antitumor activity (tumor growth)", "setting": "RM-1 prostate tumor [4]", "result": "moderate antitumor activity"}, {"measurement": "antitumor effects", "setting": "RM-1 prostate tumor [5]; [6]", "result": "moderate antitumor effects"}, {"measurement": "body weight of tumor-bearing mice", "setting": "RM-1 prostate tumor [5]; [6]", "result": "decreased significantly"}, {"measurement": "liver tissue sections (H&E)", "setting": "RM-1 prostate tumor [5]; [6]", "result": "some degree of liver injury"}, {"measurement": "expression of Bcl-2 protein", "setting": "Bcl-2", "result": "significantly down-regulated the expression of Bcl-2"}]}, {"smiles": "CO[C@H]1C(=O)[C@]2(C)[C@@H](OC)C[C@H]3OC[C@@]3(OC(C)=O)[C@H]2[C@H](OC(=O)c2ccccc2)[C@]2(O)C[C@H](OC(=O)[C@H](O)[C@@H](NC(=O)OC(C)(C)C)c3ccccc3)C(C)=C1C2(C)C", "note": "[CTX, Cabazitaxel]", "values": [{"measurement": "reduction in IC50 values in the presence of GSP", "setting": "RM-1 cells [1]; 0.5 μmol/L GSP", "result": "≥ 100", "unit": "fold"}, {"measurement": "effect of GSP on the sensitivity of cells to the drug", "setting": "RM-1 cells [1]", "result": "dramatically augmented"}, {"measurement": "effect of GSP on the cytotoxicity of the drug", "setting": "L02 cells; 500 nmol/L GSP", "result": "little effect"}, {"measurement": "mitochondrial membrane potential change (JC-1 fluorescence, in words)", "setting": "RM-1 cells [2]", "result": "green fluorescence signals were significantly enhanced"}, {"measurement": "serum testosterone", "setting": "testosterone", "result": "no change in serum testosterone"}, {"measurement": "cell death in live/dead staining", "setting": "RM-1 cells [3]", "result": "only a small portion of cells"}, {"measurement": "effect of GSP on the cytotoxicity of the drug", "setting": "3T3 cells; 500 nmol/L GSP", "result": "little effect"}, {"measurement": "antitumor activity (tumor growth)", "setting": "RM-1 prostate tumor [4]", "result": "moderate antitumor activity"}, {"measurement": "body weight", "setting": "RM-1 prostate tumor [5]; CTX dose gradient 1–8 mg/kg", "result": "dramatic weight loss"}, {"measurement": "hepatorenal function indicators and whole blood indexes", "setting": "RM-1 prostate tumor [5]; CTX dose gradient 1–8 mg/kg", "result": "abnormalities in hepatorenal function indicators and pancytopenia"}, {"measurement": "toxicity (weight loss, death)", "setting": "RM-1 prostate tumor [5]; high doses 4, 6 and 8 mg/kg CTX equivalent, i.v.", "result": "serious toxic side effects"}, {"measurement": "anti-tumor effects", "setting": "RM-1 prostate tumor [5]; low doses 1 and 2 mg/kg CTX equivalent, i.v.", "result": "negligible anti-tumor effects"}]}, {"smiles": "COc1cccc2c1C(=O)c1c(O)c3c(c(O)c1C2=O)C[C@@](O)(C(=O)CO)C[C@@H]3O[C@H]1C[C@H](N)[C@H](O)[C@H](C)O1", "note": "[DOX, doxorubicin]", "values": [{"measurement": "effect of GSP on the sensitivity of cells to the drug", "setting": "RM-1 cells [1]", "result": "dramatically augmented"}]}, {"smiles": "CC(=O)O[C@@]12CO[C@@H]1C[C@H](O)[C@@]1(C)C(=O)[C@H](O)C3=C(C)[C@@H](OC(=O)[C@H](O)[C@@H](NC(=O)OC(C)(C)C)c4ccccc4)C[C@@](O)([C@@H](OC(=O)c4ccccc4)[C@H]21)C3(C)C", "note": "[DTX, docetaxel]", "values": [{"measurement": "effect of GSP on the sensitivity of cells to the drug", "setting": "RM-1 cells [1]", "result": "dramatically augmented"}]}, {"smiles": "Nc1ccn([C@@H]2O[C@H](CO)[C@@H](O)C2(F)F)c(=O)n1", "note": "[GEM, gemcitabine]", "values": [{"measurement": "effect of GSP on the sensitivity of cells to the drug", "setting": "RM-1 cells [1]", "result": "dramatically augmented"}]}, {"smiles": "N.N.[Cl][Pt][Cl]", "note": "[DDP, cisplatin]", "values": [{"measurement": "effect of GSP on the sensitivity of cells to the drug", "setting": "RM-1 cells [1]", "result": "dramatically augmented"}]}]}
